Measured values as given in ChEMBL document CHEMBL4325867, “Synthesis and biological evaluation of novel H6 analogues as drug resistance reversal agents” (Eur J Med Chem, 2019).
Calls of active or inactive are those of the source. No cut-off for these calls is given here.

Assays:
[1] = Potentiation of paclitaxel-induced antitumor activity against human KBV cells xenografted in nude mouse assessed as tumor weight at […] cotreated with 30 mg/kg paclitaxel relative to control; format: functional
[2] = target: T1, ATP-dependent translocase ABCB1 (Homo sapiens, UniProt P08183); test: Reversal of P-gp-mediated drug resistance in human KBV cells assessed as potentiation of paclitaxel-induced cytotoxicity by measuring cell survival at 5 uM after 72 hrs by MTT assay (reference value: 98 +/- 19%); format: cell-based
T1 sequence (P08183 whole entry): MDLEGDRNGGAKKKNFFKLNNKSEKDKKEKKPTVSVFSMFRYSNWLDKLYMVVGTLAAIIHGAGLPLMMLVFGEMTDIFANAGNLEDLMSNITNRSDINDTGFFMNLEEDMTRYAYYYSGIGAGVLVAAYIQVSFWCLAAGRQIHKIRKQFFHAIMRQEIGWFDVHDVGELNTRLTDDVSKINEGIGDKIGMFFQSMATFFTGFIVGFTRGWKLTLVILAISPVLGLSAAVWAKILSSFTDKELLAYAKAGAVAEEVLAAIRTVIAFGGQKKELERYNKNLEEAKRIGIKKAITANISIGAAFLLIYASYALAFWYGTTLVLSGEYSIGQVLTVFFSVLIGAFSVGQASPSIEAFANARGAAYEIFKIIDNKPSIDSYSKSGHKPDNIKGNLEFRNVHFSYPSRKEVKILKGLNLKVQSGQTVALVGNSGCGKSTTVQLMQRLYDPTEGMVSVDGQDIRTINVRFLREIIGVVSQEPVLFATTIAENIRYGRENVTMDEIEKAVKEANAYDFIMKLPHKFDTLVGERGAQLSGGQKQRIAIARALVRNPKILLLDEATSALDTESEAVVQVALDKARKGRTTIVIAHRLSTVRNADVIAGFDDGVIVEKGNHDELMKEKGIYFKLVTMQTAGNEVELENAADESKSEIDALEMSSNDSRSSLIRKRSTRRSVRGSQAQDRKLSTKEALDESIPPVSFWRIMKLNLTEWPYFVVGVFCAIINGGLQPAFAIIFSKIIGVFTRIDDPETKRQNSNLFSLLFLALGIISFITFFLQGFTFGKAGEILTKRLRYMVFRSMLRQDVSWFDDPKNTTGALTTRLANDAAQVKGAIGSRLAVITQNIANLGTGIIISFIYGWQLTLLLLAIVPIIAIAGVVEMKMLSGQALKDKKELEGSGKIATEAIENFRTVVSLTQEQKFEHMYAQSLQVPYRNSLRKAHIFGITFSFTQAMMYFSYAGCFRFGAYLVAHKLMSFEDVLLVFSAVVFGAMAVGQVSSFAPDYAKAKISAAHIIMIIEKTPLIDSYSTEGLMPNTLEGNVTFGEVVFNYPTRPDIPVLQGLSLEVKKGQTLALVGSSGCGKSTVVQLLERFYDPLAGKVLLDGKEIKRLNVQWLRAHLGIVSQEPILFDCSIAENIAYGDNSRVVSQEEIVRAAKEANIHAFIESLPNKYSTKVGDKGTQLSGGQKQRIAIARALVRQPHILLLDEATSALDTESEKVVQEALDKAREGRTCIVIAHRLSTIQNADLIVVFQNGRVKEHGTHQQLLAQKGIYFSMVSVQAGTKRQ

[3] = n-octanol/aqueous buffer solution partition coefficient, log P of the compound at pH 6.8 after 4 hrs by HPLC method; format: physicochemical
Method in brief: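 Shake-flask partition between n-octanol and pH 6.8 buffer at a 1:1 ratio, room temperature, shaken 4 h. Compound concentration in each phase measured by HPLC.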

[4] = Cytotoxicity against human KBV cells assessed as cell survival at 5 uM after 72 hrs by MTT assay relative to control; format: cell-based; conditions: read-out: Survival
Method in brief: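 KBV cells (RPMI-1640 with 10% heat-inactivated FCS, 37 °C, 5% CO2, log-phase) were seeded in 96-well plates and exposed to compound alone at 5 µM for 72 h. MTT was added and incubated, then DMSO was added. OD was read at 570 nm and survival rate was calculated.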

[5] = target: T1, ATP-dependent translocase ABCB1; test: Reversal of P-gp-mediated drug resistance in human KBV cells assessed as potentiation of paclitaxel-induced cytotoxicity by measuring fold reduction in paclitaxel IC50 at 10 uM after 72 hrs by MTT assay relative to paclitaxel alone; format: cell-based
Method in brief: (§1)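 KBV cells cultured in RPMI-1640 with 10% heat-inactivated fetal calf serum at 37°C, 5% CO2, and used in log phase. Seeded in 96-well plates. Exposed to paclitaxel with or without modulator (5 or 10 µM) for 24, 48 or 72 h. MTT added, formazan dissolved in DMSO, OD read at 570 nm. Survival rate used to derive paclitaxel IC50. RF taken as the fold reduction of IC50 relative to paclitaxel alone.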

[6] = Cytotoxicity against human KBV cells xenografted in Balb/c nude mouse assessed as tumor growth inhibition at 50 mg/kg, po via gavage; format: organism-based; conditions: in vivo
Method in brief: (§2)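 Male BALB/c nude mice, 6−8 weeks old, given 5 × 10^6 KBV cells subcutaneously in the dorsal region. Randomized once tumors reached about 100-200 mm3, five per group: control, paclitaxel 30 mg/kg, test agent 50 mg/kg, or the combination. Paclitaxel given i.p. twice a week; test agent by gavage. Tumor growth measured every three days; tumors excised and weighed at the end.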

[7] = target: T1, ATP-dependent translocase ABCB1; test: Inhibition of P-gp-mediated Rhodamine-123 efflux in human KBV cells assessed as Rhodamine-123 accumulation preincubated for 2 hrs followed by Rhodamine-123 addition measured after 30 mins by flow cytometry; format: cell-based; conditions: 0.5 h
[8] = target: T1, ATP-dependent translocase ABCB1; test: Reversal of P-gp-mediated drug resistance in human KBV cells assessed as potentiation of paclitaxel-induced cytotoxicity by measuring fold reduction in paclitaxel IC50 at 5 uM after 72 hrs by MTT assay relative to paclitaxel alone; format: cell-based; method in brief: as §1
[9] = Solubility of the compound in water; format: physicochemical; conditions: buffer
[10] = target: T1, ATP-dependent translocase ABCB1; test: Reversal of P-gp-mediated drug resistance in human KBV cells assessed as potentiation of paclitaxel-induced cell cycle arrest by measuring accumulation at sub-G1 phase at 10 uM after 24 hrs by propidium iodide staining based flow cytometry
Method in brief: (§3)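 KBV cells plated in 6-well plates overnight, then treated for 24 h at 10 µM alongside paclitaxel. Cells fixed in 70% ethanol overnight at -20 °C, washed in PBS, and stained 30 min with PI/RNase A. Flow cytometry gave the cell-cycle distribution, with sub-G1 taken as apoptotic cells. Mean ± SD, n = 3.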

[11] = target: T1, ATP-dependent translocase ABCB1; test: Reversal of P-gp-mediated drug resistance in human KBV cells assessed as potentiation of paclitaxel-induced cytotoxicity by measuring fold reduction in paclitaxel IC50 at 5 uM after 24 hrs by MTT assay; format: cell-based; method in brief: as §1
[12] = target: T1, ATP-dependent translocase ABCB1; test: Reversal of P-gp-mediated drug resistance in human KBV cells assessed as potentiation of paclitaxel-induced cell cycle arrest by measuring accumulation at G2/M phase at 10 uM after 24 hrs by propidium iodide staining based flow cytometry; method in brief: as §3
[13] = Toxicity in Balb/c nude mouse xenografted with human KBV cells at 50 mg/kg, po via gavage cotreated with 30 mg/kg, ip paclitaxel; format: organism-based; conditions: in vivo
[14] = target: T1, ATP-dependent translocase ABCB1; test: Reversal of P-gp-mediated drug resistance in human KBV cells assessed as potentiation of paclitaxel-induced cytotoxicity by measuring fold reduction in paclitaxel IC50 at 10 uM after 24 hrs by MTT assay; format: cell-based; method in brief: as §1
[15] = target: T1, ATP-dependent translocase ABCB1; test: Reversal of P-gp-mediated drug resistance in human KBV cells assessed as potentiation of paclitaxel-induced cytotoxicity by measuring reduction in paclitaxel IC50 by MTT assay; format: cell-based
[16] = target: T1, ATP-dependent translocase ABCB1; test: Reversal of P-gp-mediated drug resistance in human KBV cells assessed as potentiation of paclitaxel-induced cytotoxicity by measuring fold reduction in paclitaxel IC50 at 10 uM after 48 hrs by MTT assay; format: cell-based; method in brief: as §1
[17] = target: T1, ATP-dependent translocase ABCB1; test: Reversal of P-gp-mediated drug resistance in human KBV cells assessed as potentiation of paclitaxel-induced cytotoxicity by measuring fold reduction in paclitaxel IC50 at 5 uM after 48 hrs by MTT assay; format: cell-based; method in brief: as §1
Homo sapiens = test: Potentiation of paclitaxel-induced antitumor activity against human KBV cells xenografted in Balb/c nude mouse assessed as tumor growth inhibition at 50 mg/kg, po via gavage cotreated with 30 mg/kg, ip paclitaxel; format: functional, organism-based; method in brief: as §2

| Structure (SMILES) | Activity [1] | Survival [2] | logD at 4 h [3] | viability at 72 h, 5 µM [4] | fold change (FC) [5] | TGI [6] | inhibition (INH) [7] | fold change (FC) [8] | solubility [9] | Activity [10] | fold change (FC) [11] | Activity [12] | Activity [13] | fold change (FC) [14] | Activity [15] | fold change (FC) [16] | fold change (FC) [17] | TGI (Homo sapiens) |
| --- | --- | --- | --- | --- | --- | --- | --- | --- | --- | --- | --- | --- | --- | --- | --- | --- | --- | --- |
| CC1(C)CC[C@]2(C(=O)OCc3ccccc3)CC[C@]3(C)C(=CC[C@@H]4[C@@]5(C)Cc6nccnc6[C@@](C)(CO)[C@@H]5CC[C@]43C)[C@@H]2C1 | 42% | 18% | -0.54 |  |  |  |  |  |  |  |  |  |  |  |  |  |  |  |
| CN(C)CCCOC(=O)[C@]12CCC(C)(C)C[C@H]1C1=CC[C@@H]3[C@@]4(C)Cc5nccnc5[C@@](C)(CO)[C@@H]4CC[C@@]3(C)[C@]1(C)CC2 |  | 10% | -1.25 | 97% | 250.77 | Non-Toxic | Dose-dependent effect | 32.5 | Soluble | Active | 77.1 | Active | Non-Toxic | 109.79 | Dose-dependent effect and Tde | 81.11 | 65.92 | Active |
